PMC4322771 (Biopolymers, 2008)
Ends that are not written are not given here.

Experiments:
[1] = system: Gal4(1–148)+KBP 2.20-mediated transcription; assay: Competitive inhibition, firefly luciferase reporter assay in HeLa cells; type: cell-based; settings: 0 → 20 μM, activity measured 40 h after compound addition
[2] = target: murine CBP KIX domain (CBP(586–672)) (Mus musculus, UniProt P45481); assay: Fluorescence polarization binding to CBP KIX domain
In short: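 Test compounds carried a fluorescein label at the amino terminus and were held at a constant concentration. Each was incubated at 25°C with increasing concentrations of exogenously expressed murine CBP KIX domain (residues 586–672). Fluorescence polarization was read at each protein concentration. Dissociation constants were obtained by Levenberg-Marquardt least-squares fitting of the binding data.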

murine CBP KIX domain (CBP(586–672)), sequence (P45481 586-672): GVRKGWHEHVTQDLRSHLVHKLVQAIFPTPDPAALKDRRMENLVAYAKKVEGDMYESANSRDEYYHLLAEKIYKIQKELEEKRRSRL

Substance	Inhibitory activity on KBP 2.20-mediated transcription (in words) [1]	Fold lower dissociation constant for the KIX domain relative to KBP 1.66 [2]
SRAVRELLFGS	no impact	
SWAVYELLFGS-NH2 (C-terminus assumed) [KBP 2.20]	little or no inhibitory activity	~ 3 fold
